# This is a sample that favours compounds with a hit; in the whole collection about 1.9% have one here.
# RanGTP-Impb inh = inhibitors of RanGTP-importin-beta interaction, primary screen, biochemical, FRET, CFP-Ran, YFP-importin-beta, homogeneous; cell-free CFP-Ran/YFP-importin-beta FRET ratio; AID 2216, 2009; 1.1% of 300,000 active; inhibition, % (concentration not given with the values); Ran GTPase (GTP-bound) - importin-beta complex;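 active means more than half of the replicate wells show a fall in the fluorescence ratio signal beyond about 16%, limit read from the data, passing the limit was not always enough; inconclusive means exactly half of the replicate wells pass the set limit; inactive means fewer than half of replicates pass the limit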;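 further: 0% = DMSO wells and 100% = Ran loaded with GDP instead of GTP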
# Hck Nef HTS = inhibitors of Nef-activated human Hck kinase, primary screen, biochemical, Z-Lyte FRET, 384-well, Hck-YEEI; AID 463187, 2010; 0.68% of 220,000 active; inhibition, % at 20 µM; Recombinant Hck-YEEI plus Nef, Z-Lyte FRET kinase assay;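 active means Hck-Nef kinase inhibition above about 50%, limit read from the data; inactive means inhibition below that limit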;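 further: 0% = DMSO with Hck plus Nef and 100% = Hck alone without Nef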
# Target sequence (P08631 whole entry, looked up): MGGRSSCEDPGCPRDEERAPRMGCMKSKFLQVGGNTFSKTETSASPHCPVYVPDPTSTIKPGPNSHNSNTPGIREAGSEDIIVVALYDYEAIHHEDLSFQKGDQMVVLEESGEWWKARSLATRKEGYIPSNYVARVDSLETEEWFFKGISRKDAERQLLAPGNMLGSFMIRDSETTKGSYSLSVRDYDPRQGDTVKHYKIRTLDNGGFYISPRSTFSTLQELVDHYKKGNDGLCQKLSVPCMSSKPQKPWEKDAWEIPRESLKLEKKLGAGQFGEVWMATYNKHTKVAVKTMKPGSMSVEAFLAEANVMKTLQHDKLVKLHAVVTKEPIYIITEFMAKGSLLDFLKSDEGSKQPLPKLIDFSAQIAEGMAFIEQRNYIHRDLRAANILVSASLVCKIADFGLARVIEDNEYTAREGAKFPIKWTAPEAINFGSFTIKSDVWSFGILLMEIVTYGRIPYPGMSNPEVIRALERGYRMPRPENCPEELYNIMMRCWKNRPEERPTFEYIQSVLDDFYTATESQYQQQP
# Runt-CBFb FRET = inhibitors of RUNX1 Runt–CBFb binding, primary screen, biochemical, FRET, Cerulean-Runt, Venus-CBFb, uHTS; 0.46% of 220,000 active; Cerulean-Runt/Venus-CBFb FRET ratio 530/480, 1 h; Runt-related transcription factor 1 (Homo sapiens) + Core-binding factor subunit beta …; AID 1496, 2009; inhibition, % at 20 µM;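 active means inhibition over about 50% at 20 µM in the single-dose screen, limit read from the data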;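 further: 0% = DMSO wells and 100% = excess unlabeled CBFb competitor control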
#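 Measured by: fluorescence energy transfer, 422 nm excitation, 530/480 nm emission; Assay system: Cerulean-Runt domain; Medium: Tris pH 7.5 buffer with BSA; Measure: loss of energy transfer signal; Controls: 5 µM unlabeled CBFb as full-inhibition high control; Incubation: protein complex preformed 1 h, compound exposure 1 h, room temperature, dark.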
# Runt-SMMHC FRET = inhibitors of RUNX1 Runt–CBFb-SMMHC binding, primary screen, biochemical, FRET, Cerulean-Runt, Venus-CBFb-SMMHC, uHTS | Cerulean-Runt/Venus-CBFb-SMMHC FRET ratio 530/480, 1 h | Runt-related transcription factor 1 (Homo sapiens) + Core-binding factor subunit beta … | inhibition, % at 20 µM | 0.74% of 220,000 active;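 active means mean inhibition across duplicate retests at 20 µM reaching about 50%, limit read from the data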;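 further: 0% = DMSO wells and 100% = wells with excess untagged CBFb-SMMHC; inhibitors lower the FRET ratio by blocking Runt binding to CBFb-SMMHC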
# Numbers without * were called inactive; ? = inconclusive; nt = not tested or not shown.
SMILES,RanGTP-Impb inh,Hck Nef HTS,Runt-CBFb FRET,Runt-SMMHC FRET
CC(=O)Nc1ccc(N2CCc3c(C)c(C#N)c4nc5ccccc5n4c32)cc1,110*,4,4,81*
CN(C(=O)C1CCC(=O)N(Cc2cccc(F)c2)C1)C1CCCCC1 (stereo unspecified),4,nt,nt,nt
Cc1cc(/C=N/NC(=O)Cn2c3ccccc3c(=O)c3ccccc32)c(C)n1-c1ccc(Cl)cc1,nt,35,101*,nt
O=C(Nc1ccc2nc(-c3ccco3)c(-c3ccco3)nc2c1)NC1CC1,62*,46,-17,-67
CCCC1(c2ccccc2)NC(=O)N(CC(=O)NCc2ccc(OC)cc2)C1=O (stereo unspecified),0,nt,nt,nt
CC1(C)Cc2c(sc3ncn4c(=S)[nH]nc4c23)CO1,2,11,46,60*
CCOc1cc(/C=N/NC(=O)c2cccnc2)ccc1OC(=O)c1ccco1,3,-17,-4,-1
Cc1cccc(-n2c3nc(=O)[nH]c(=O)c-3cc3cc([N+](=O)[O-])ccc32)c1,2,7,21,55*
CCSc1nc(-c2ccccc2)c2cc(Cl)ccc2n1,2,2,1,1
CCN1CCc2c(sc(NC(=S)NC(=O)c3ccccc3)c2C#N)C1,141*,-1,12,-14
CCc1c(C)c(C#N)c2[nH]c3ccccc3n2c1=S,10,-152,15,84*
COc1ccc(C2Nc3ccccc3C(=O)N2C2CCCCC2)cc1 (stereo unspecified),3,27,-2,-6
Cc1ccc(OS(=O)(=O)c2c(C)nn(C)c2Cl)c(C)c1,-1,nt,nt,nt
O=C(O)c1ccccc1SCCS(=O)(=O)c1ccc(Cl)cc1Cl,1,nt,nt,nt
CC1Cc2cc(/C(O)=C3/C(=O)C(=O)N(CCN4CCOCC4)C3c3ccc(N(C)C)cc3)ccc2O1 (stereo unspecified),30*,nt,nt,nt
Cc1cnc(=O)[nH]c1SCc1ccc([N+](=O)[O-])cc1,3,nt,nt,nt
CCOc1ccc(CCNC(=O)c2ccc(S(=O)(=O)N3CCCC3)cc2)cc1OCC,0,nt,nt,nt
CC(=O)c1sc2nc(-c3cccs3)ccc2c1N,-38,1,28,83*
O=C(CNc1cccc(S(=O)(=O)N2CCOCC2)c1)N1CCc2ccccc21,0,0,1,-1
Cc1cccn2c(=O)c3cc(C(=O)NC4CCCCC4)c(=N)n(CCN4CCOCC4)c3nc12,113*,17,97*,128*
CCc1ccccc1NC(=O)/C(C#N)=C/c1ccc(Sc2ccccc2)o1,14,0,-21,-44
CN1CC=C2C(C#N)=C(N)C(C#N)(C#N)C(CCc3ccccc3)C2C1 (stereo unspecified),-2,10,103*,79*
Cc1ccc(-n2c(O)c(/C=N/Nc3ccc(S(=O)(=O)N4CCOCC4)cc3[N+](=O)[O-])c3ccccc3c2=O)c(C)c1,6,21,1,-2
CCCCn1c(N)c(N(Cc2ccccc2OC)C(=O)CSCC(=O)Nc2cccc(C)c2)c(=O)[nH]c1=O,0,nt,nt,nt
COC(=O)/C(C#N)=C/c1c(N2CCN(c3ccc(OC)cc3)CC2)nc2c(C)cccn2c1=O,34*,nt,nt,nt
SMILES,RanGTP-Impb inh,Hck Nef HTS,Runt-CBFb FRET,Runt-SMMHC FRET
O=C(NNc1cc(N2CCOCC2)nc(N2CCOCC2)n1)c1ccc([N+](=O)[O-])cc1,63*,13,3,3
O=C(Nc1nc2c(s1)CN(Cc1ccccc1)CC2)C1CCC1,2,29,42,130*
Cc1c(NC(=O)C(=O)/C=C(\O)c2ccc(Br)cc2)c(=O)n(-c2ccccc2)n1C,?,2,-12,1
C=CCN1C(=O)[C@]2(c3ccccc31)C1CCCC=C1C(C#N)=C(N)C2(C#N)C#N (stereo partly specified),-1,1,-7,-37
COC(=O)C1=C(C)NC(=S)NC1c1ccc(-c2cccc(Cl)c2)o1 (stereo unspecified),-3,13,24,26
COCCCNC(=S)N1CCCN(c2nc3c(C)c(C)ccc3cc2C#N)CC1,43*,23,nt,nt
c1ccc(-c2nc(N3CCCCC3)nc3ccccc23)cc1,41*,6,35,118*
COc1ccc(C2C3=C(CC(C)(C)CC3=O)N(CCN3CCOCC3)C3=C2C(=O)CC(C)(C)C3)cc1,71*,13,91*,81*
CCCc1nc2c(=O)n(C)c(=O)[nH]c2n1C,108*,1,122*,114*
CC(=O)C1C(c2ccncc2)NC(=O)NC1(O)C(F)(F)F (stereo unspecified),3,6,2,-2
COC(=O)c1c(/N=C/N(C)C)sc2c1CCN(c1ncc(C(F)(F)F)cc1Cl)C2,9,25,5,58*
O=C(NC1CC1)c1cc2c(s1)-c1ccccc1OC2,-4,5,3,1
CCOC(=O)/C(C#N)=C/c1c(N2CCN(CC)CC2)nc2c(C)cccn2c1=O,99*,nt,nt,nt
CC(c1ccncn1)N(C)C(=O)c1ccc2oc(Cc3ccccc3)nc2c1 (stereo unspecified),9,nt,nt,nt
N#Cc1c(N)n(-c2cccc(C(=O)O)c2)c2nc3ccccc3nc12,?,21,99*,82*
N#Cc1cc(Br)ccc1N=C1CCCN1c1ccccc1,4,1,-2,-4
CCN(CC)c1ccc2cc(C(N)=O)c(=O)oc2c1,153*,123*,4,95*
O=[N+]([O-])c1cccc(-c2cn3nc(-c4ccccc4)c(-c4ccccc4)nc3n2)c1,70*,-68,0,90
Cn1c(NC(=O)c2cc(-c3ccc4c(c3)OCO4)nc3ccccc23)cc(=O)n(C)c1=O,-2,0,62*,5
CCOc1ccc2nc(Cl)c(C3CC(c4ccco4)=NN3S(=O)(=O)c3ccccc3)cc2c1 (stereo unspecified),-1,59*,-2,-6
Cc1cc2oc(C(=O)Nc3ccc(S(=O)(=O)Nc4nccs4)cc3)cc(=O)c2cc1Cl,-3,9,-14,-14
CCOC(=O)C1=C(CSc2nc3c(cc2C#N)CN(C)CC3)OC(N)=C(C#N)C1c1ccc(F)cc1 (stereo unspecified),19*,10,36,63*
CCSc1nnc(NC(=O)C2CC(=O)N(Cc3ccccc3)C2)s1 (stereo unspecified),0,7,-1,-1
CCCOc1ccc(-c2nn(-c3ccccc3)cc2/C=C2\SC(N)=NC2=O)cc1,19*,7,-1,21
O=C1CC(=O)c2c1cccc2[N+](=O)[O-],nt,75*,26,-3
CCN1CCc2c(sc(NC(=O)Nc3ccc(Cl)c(Cl)c3)c2C(N)=O)C1,nt,1,4,77*
COC(=O)c1cc2c(-c3ccccc3)cc3ccccn3c-2c1C(=O)OC,-1,1,38,54*
O=C(C1CCN(S(=O)(=O)c2ccccc2)CC1)N1CCCCCC1,-2,nt,nt,nt
CCN1CCc2nc(NC(=O)c3ccccc3)sc2C1,53*,9,44,109*
